Measured values gathered from unrelated publications.
Each line is one published result; the experiments were not run side by side. In brackets after ≈: the same amount, converted by molar mass.

Compound	target or system	assay	system	setting	endpoint	value
N.N.[Cl][Pt][Cl]	COLO 205	cell growth or viability, ATP luminescence	–	–	GI50	6.8 µg/mL
NNC(=O)c1ccncc1	Mycolicibacterium aurum	microbial growth, agar dilution	–	–	MIC	6.3 µg/mL (≈ 45.9 µM)
CCCn1c(O)nnc1SCC(=O)Nc1cc(C(F)(F)F)ccc1Cl	Plasmodium falciparum	parasite growth, SYBR Green	3D7	–	EC50	0.0666 µM
C[C@]12CC[C@H](O)C[C@@H]1CC[C@@H]1[C@@H]2CC[C@]2(C)[C@@H]([N+](=O)[O-])CC[C@@H]12	–	6 Hz seizures	mouse	intraperitoneal	ED50	83 mg/kg
CCc1nc2nc(C)cc(Nc3cc(C)cc(C)c3)n2n1	Plasmodium falciparum	parasite growth, SYBR Green	3D7	–	EC50	0.0965 µM
CC(C(=O)NCc1ccccc1)c1cccc(C(OC(=O)NCc2ccccc2)c2ccccc2)c1 (centres unmarked)	FM3A	cell growth or viability	–	48 h	IC50	14 µM
CCN(CC)CCCC(C)Nc1ccnc2cc(Cl)ccc12 (centres unmarked)	Plasmodium falciparum	parasite growth	W2	72 h, drug-resistant strain, blood stage	IC50	0.155 µg/mL
c1csc(-c2nnc3sc(Cc4ccc5c(c4)CCCC5)nn23)c1	Plasmodium falciparum	parasite growth, SYBR Green	3D7	72 h	EC50	> 12.5 µM
COc1cc2c(cc1OS(N)(=O)=O)CCN(Cc1cc(Br)c(OC)c(OC)c1)C2	CNSSF-539	cell growth or viability, SRB	–	–	GI50	0.022 µM
CC(C(=O)NCCc1ccccc1)c1cccc(C(OC(=O)NCCc2ccccc2)c2ccccc2)c1 (centres unmarked)	FM3A	cell growth or viability	–	48 h	IC50	13 µM
C[C@@]1(O)CC[C@@]2(C)[C@@H](CC[C@@H]3[C@@H]2CC[C@]2(C)[C@@H]([N+](=O)[O-])CC[C@@H]32)C1	–	6 Hz seizures	mouse	intraperitoneal	ED50	8.8 mg/kg
CCCCCCCCCCOc1cc2c(O)c(C(=O)OCC)cnc2cc1OCC	Plasmodium falciparum	parasite growth, SYBR Green	W2	blood stage	IC50	< 0.0057 µM
Cc1sc(CNCCCNc2cc(=O)c3ccccc3[nH]2)c(I)c1C	Plasmodium falciparum	parasite growth, SYBR Green	3D7	–	EC50	0.339 µM
CC(C(=O)NOCc1ccccc1)c1cccc(C(OC(=O)NOCc2ccccc2)c2ccccc2)c1 (centres unmarked)	FM3A	cell growth or viability	–	48 h	IC50	11 µM
